Among the data in ChEMBL document CHEMBL4145633, “Linfuranones B and C, Furanone-Containing Polyketides from a Plant-Associated Sphaerimonospora mesophila” (2018) are Activity values, retold here.

Activity calls are given as the source filed them. The calls are words filed in the database; no cut-off is given here.

Experiment [1] in a line: Induction of preadipocyte differentiation into matured adipocyte in mouse ST-13 cells at 20 uM incubated for 2 to 8 days followed by compound wash out measured on day 12 by oil red O staining based phase contrast microscopy relative to control. It counts as functional. In a few lines:
(§1)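 Mouse ST-13 preadipocytes were seeded on day 1 at 1 × 10^4 cells/mL in DME/F-12 with 10% FBS and penicillin/streptomycin, at 37 °C under 5% CO2. Medium containing compound, or 20 nM rosiglitazone as positive control, was renewed on days 2, 5 and 8. On day 12 cells were formalin-fixed, rinsed in 60% 2-propanol, stained with 0.24% Oil Red O and imaged by phase-contrast microscopy at 100×.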

The test system of experiment [2] is Escherichia coli. The experiment can be described thus: Antibacterial activity against Escherichia coli at 25 ug/ml. It counts as functional, organism-based.
Experiment [3] can be described thus: Induction of preadipocyte differentiation into matured adipocyte in mouse ST-13 cells at 40 uM incubated for 2 to 8 days followed by compound wash out measured on day 12 by oil red O staining based phase contrast microscopy relative to control. It counts as functional. In a few lines:
as §1

Experiment [4] deals with Micrococcus luteus. The experiment can be described thus: Antibacterial activity against Micrococcus luteus at 25 ug/ml. It counts as functional, organism-based.
Experiment [5] has as its system Candida albicans. The experiment can be described thus: […] activity against Candida albicans at 25 ug/ml. It counts as functional, organism-based.

Turning to `CCCCC(=O)[C@H](C)/C=C(\C)[C@H](O)[C@H](C)/C=C/C=C/CC[C@@H](O)CC1=C(C)C(=O)C(C)(O)O1` (stereo partly specified), the Activity came out at 45% in experiment [1] and 73% in experiment [3]. Also, the outcome in experiment [2], in experiment [4] and in experiment [5] was inactive.

On to `CC1=C(C[C@H](O)CC/C=C/C=C/[C@@H](C)[C@@H](O)/C(C)=C/[C@@H](C)O)OC(C)(O)C1=O` (stereo partly specified), for which, in experiment [1], the Activity came out at 9%.

For `CCCCC(=O)O[C@H](C)/C=C(\C)[C@H](O)[C@H](C)/C=C/C=C/CC[C@@H](O)CC1=C(C)C(=O)C(C)(O)O1` (stereo partly specified), the Activity in experiment [1] was found to be 22%; in experiment [3] it was 33%. In addition, the outcome in experiment [2], in experiment [4] and in experiment [5] was inactive.
